Assay results published in ChEMBL document CHEMBL1147066, “Structural basis of action for a human ether-a-go-go-related gene 1 potassium channel activator” (Proc Natl Acad Sci U S A, 2007).

What was measured:
[1] = molecular target: Voltage-gated inwardly rectifying potassium channel KCNH2 (Homo sapiens, UniProt Q12809, G628C/S631C); assay: Effect on human ERG1 G628C/S631C mutant expressed in Xenopus laevis oocytes at 3 uM by two electrode voltage clamp technique; type: cell-based; settings: oocyte
[2] = molecular target: T1, Voltage-gated inwardly rectifying potassium channel KCNH2 (Homo sapiens, UniProt Q12809); assay: Activation of human ERG1 isoform 1 expressed in Xenopus laevis oocytes assessed as slowing of tail current deactivation by two electrode voltage clamp technique; type: cell-based; settings: oocyte
Procedure, shortened: (§1)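 hERG1 (WT or point mutant) cRNA injected into Xenopus oocytes; two-electrode voltage clamp 1-5 days later. Bath: 96 mM NaCl, 2 mM KCl, 1 mM CaCl2, 2 mM MgCl2, 5 mM Hepes, pH 7.6. Holding potential -90 mV. Protocols repeated 10-15 min after adding compound to the bath, diluted from a 10 mM DMSO stock; one concentration per oocyte.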

[3] = molecular target: T2, Voltage-gated inwardly rectifying potassium channel KCNH2 (Homo sapiens, UniProt Q12809, N658A); assay: (§2) Activation of human ERG1 N658A mutant expressed in Xenopus laevis oocytes assessed as slowing of tail current deactivation at 3 uM by two electrode voltage clamp technique; type: cell-based; settings: oocyte; procedure, shortened: as §1
[4] = molecular target: Voltage-gated inwardly rectifying potassium channel KCNH2 (Homo sapiens, UniProt Q12809, Y652A); assay: Activation of human ERG1 Y652A mutant expressed in Xenopus laevis oocytes assessed as slowing of tail current deactivation at 3 uM by two electrode voltage clamp technique; type: cell-based; settings: oocyte; procedure, shortened: as §1
[5] = molecular target: T3, Voltage-gated inwardly rectifying potassium channel KCNH2 (Homo sapiens, UniProt Q12809, V659A); assay: (§3) Activation of human ERG1 V659A mutant expressed in Xenopus laevis oocytes assessed as slowing of tail current deactivation at 3 uM by two electrode voltage clamp technique; type: cell-based; settings: oocyte; procedure, shortened: as §1
[6] = molecular target: Voltage-gated inwardly rectifying potassium channel KCNH2 (Homo sapiens, UniProt Q12809, I662A); assay: Activation of human ERG1 I662A mutant expressed in Xenopus laevis oocytes assessed as shifting of voltage dependence of inactivation towards positive potentials at 3 uM by two electrode voltage clamp technique; type: cell-based; settings: oocyte; procedure, shortened: as §1
[7] = molecular target: T4, Voltage-gated inwardly rectifying potassium channel KCNH2 (Homo sapiens, UniProt Q12809, L666A); assay: Activation of human ERG1 L666A mutant expressed in Xenopus laevis oocytes assessed as shifting of voltage dependence of inactivation towards positive potentials at 3 uM by two electrode voltage clamp technique; type: cell-based; settings: oocyte; procedure, shortened: as §1
[8] = molecular target: Voltage-gated inwardly rectifying potassium channel KCNH2 (Homo sapiens, UniProt Q12809, Y667A); assay: Activation of human ERG1 Y667A mutant expressed in Xenopus laevis oocytes assessed as shifting of voltage dependence of inactivation towards positive potentials at 3 uM by two electrode voltage clamp technique; type: cell-based; settings: oocyte; procedure, shortened: as §1
[9] = molecular target: Voltage-gated inwardly rectifying potassium channel KCNH2 (Homo sapiens, UniProt Q12809, V549A); assay: Activation of human ERG1 V549A mutant expressed in Xenopus laevis oocytes assessed as shifting of voltage dependence of inactivation towards positive potentials at 3 uM by two electrode voltage clamp technique; type: cell-based; settings: oocyte; procedure, shortened: as §1
[10] = molecular target: Voltage-gated inwardly rectifying potassium channel KCNH2 (Homo sapiens, UniProt Q12809, L550A); assay: Activation of human ERG1 L550A mutant expressed in Xenopus laevis oocytes assessed as shifting of voltage dependence of inactivation towards positive potentials at 3 uM by two electrode voltage clamp technique; type: cell-based; settings: oocyte; procedure, shortened: as §1
[11] = molecular target: T5, Voltage-gated inwardly rectifying potassium channel KCNH2 (Homo sapiens, UniProt Q12809, F557L); assay: Activation of human ERG1 F557L mutant expressed in Xenopus laevis oocytes assessed as shifting of voltage dependence of inactivation towards positive potentials at 30 uM by two electrode voltage clamp technique; type: cell-based; settings: oocyte; procedure, shortened: as §1
[12] = molecular target: T4, Voltage-gated inwardly rectifying potassium channel KCNH2; assay: Activation of human ERG1 L666A mutant expressed in Xenopus laevis oocytes assessed as shifting of voltage dependence of inactivation towards positive potentials at 30 uM by two electrode voltage clamp technique; type: cell-based; settings: oocyte; procedure, shortened: as §1
[13] = molecular target: T4, Voltage-gated inwardly rectifying potassium channel KCNH2; assay: Inhibition of human ERG1 L666A mutant expressed in Xenopus laevis oocytes assessed as decrease in current amplitude by two electrode voltage clamp technique; type: cell-based; settings: oocyte; procedure, shortened: as §1
[14] = molecular target: T1, Voltage-gated inwardly rectifying potassium channel KCNH2; assay: Activation of human ERG1 isoform 1 expressed in Xenopus laevis oocytes assessed as enhancement of current magnitude by two electrode voltage clamp technique; type: cell-based; settings: oocyte
[15] = molecular target: T1, Voltage-gated inwardly rectifying potassium channel KCNH2; assay: Activation of human ERG1 expressed in CHO cells assessed as enhancement of current magnitude at 10 uM by two electrode voltage clamp technique; type: cell-based
[16] = molecular target: T1, Voltage-gated inwardly rectifying potassium channel KCNH2; assay: Activation of human ERG1 isoform 1 expressed in Xenopus laevis oocytes assessed as shifting of voltage dependence of inactivation towards positive potentials at 1 uM by two electrode voltage clamp technique; type: cell-based; settings: oocyte; procedure, shortened: as §1
[17] = molecular target: T1, Voltage-gated inwardly rectifying potassium channel KCNH2; assay: Activation of human ERG1 isoform 1 expressed in Xenopus laevis oocytes assessed as shifting of voltage dependence of inactivation towards positive potentials at 3 uM by two electrode voltage clamp technique; type: cell-based; settings: oocyte; procedure, shortened: as §1
[18] = molecular target: T1, Voltage-gated inwardly rectifying potassium channel KCNH2; assay: Activation of human ERG1 isoform 1 expressed in Xenopus laevis oocytes assessed as shifting of voltage dependence of inactivation towards positive potentials at 10 uM by two electrode voltage clamp technique; type: cell-based; settings: oocyte; procedure, shortened: as §1
[19] = molecular target: T1, Voltage-gated inwardly rectifying potassium channel KCNH2; assay: Activation of human ERG1 isoform 1 expressed in Xenopus laevis oocytes assessed as shifting of voltage dependence of inactivation towards positive potentials at 30 uM by two electrode voltage clamp technique; type: cell-based; settings: oocyte; procedure, shortened: as §1
[20] = molecular target: T1, Voltage-gated inwardly rectifying potassium channel KCNH2; assay: Activation of human ERG1 isoform 1 expressed in Xenopus laevis oocytes assessed as shifting of voltage dependence of inactivation towards positive potentials by two electrode voltage clamp technique; type: cell-based, Oocyte; procedure, shortened: as §1
[21] = molecular target: T1, Voltage-gated inwardly rectifying potassium channel KCNH2; assay: Activation of human ERG1 isoform 1 expressed in Xenopus laevis oocytes assessed as increase in peak tail current magnitude by two electrode voltage clamp technique; type: cell-based, Oocyte
[22] = molecular target: T1, Voltage-gated inwardly rectifying potassium channel KCNH2; assay: Binding affinity to human ERG1 expressed in Xenopus laevis oocytes assessed as half-saturation concentration; type: cell-based, Oocyte; settings: read-out: Activity
[23] = molecular target: T6, Voltage-gated inwardly rectifying potassium channel KCNH2 (Homo sapiens, UniProt Q12809, L553A); assay: (§4) Activation of human ERG1 L553A mutant expressed in Xenopus laevis oocytes assessed as slowing of tail current deactivation at 3 uM by two electrode voltage clamp technique; type: cell-based; settings: oocyte; procedure, shortened: as §1
[24] = molecular target: T5, Voltage-gated inwardly rectifying potassium channel KCNH2; assay: (§5) Activation of human ERG1 F557L mutant expressed in Xenopus laevis oocytes assessed as slowing of tail current deactivation at 3 uM by two electrode voltage clamp technique; type: cell-based; settings: oocyte; procedure, shortened: as §1
[25] = molecular target: T2, Voltage-gated inwardly rectifying potassium channel KCNH2; assay: as §2; type: cell-based; settings: oocyte; procedure, shortened: as §1; remark: listed apart in the source
[26] = molecular target: T3, Voltage-gated inwardly rectifying potassium channel KCNH2; assay: as §3; type: cell-based; settings: oocyte; procedure, shortened: as §1; remark: listed apart in the source
[27] = molecular target: T6, Voltage-gated inwardly rectifying potassium channel KCNH2; assay: as §4; type: cell-based; settings: oocyte; procedure, shortened: as §1; remark: listed apart in the source
[28] = molecular target: T5, Voltage-gated inwardly rectifying potassium channel KCNH2; assay: as §5; type: cell-based; settings: oocyte; procedure, shortened: as §1; remark: listed apart in the source

Question: With COc1ccc2nccc(C(=O)CC[C@@H]3CCN(CC#Cc4cc(F)cc(F)c4F)C[C@@H]3C(=O)O)c2c1 as the molecule, how does the Activity [1] read?
Answer: Its Activity is “Not Active”.

Question: And the Activity [2]?
Answer: The Activity was “Active”.

Question: And the Activity [3]?
Answer: Its Activity is “Not Active”.

Question: What about the Activity [4] of the same molecule?
Answer: Its Activity is “Active”.

Question: What about the Activity [5] of the same molecule?
Answer: The Activity was “Not Active”.

Question: What about the Activity [6] of the same molecule?
Answer: The Activity was “Active”.

Question: And the Activity [7]?
Answer: The Activity was “Active”.

Question: And the Activity [8]?
Answer: The Activity was “Active”.

Question: What about the Activity [9] of the same molecule?
Answer: Its Activity is “Active”.

Question: What about the Activity [10] of the same molecule?
Answer: Its Activity is “Active”.

Question: And the Activity [11]?
Answer: The Activity was less than 10 mV.

Question: And the Activity [12]?
Answer: The Activity was less than 10 mV.

Question: And the Activity [13]?
Answer: The Activity was “Active”.

Question: And the Activity [14]?
Answer: The Activity was “Active”.

Question: What about the Activity [15] of the same molecule?
Answer: The Activity was 15%.

Question: What about the Activity [16] of the same molecule?
Answer: The Activity was 10.2 mV.

Question: And the Activity [17]?
Answer: Its Activity is 17.2 mV.

Question: And the Activity [18]?
Answer: The Activity was 28 mV.

Question: And the Activity [19]?
Answer: Its Activity is 36.9 mV.

Question: And the EC50 [20]?
Answer: Its EC50 is 8 µM.

Question: And the EC50 [21]?
Answer: Its EC50 is 15 µM.

Question: And the Kd [22]?
Answer: The Kd was 9.4 µM.

Question: And the Activity [23]?
Answer: Its Activity is “Not Active”.

Question: And the Activity [24]?
Answer: Its Activity is “Not Active”.

Question: And the Activity [25]?
Answer: Its Activity is “Not Active”.

Question: And the Activity [26]?
Answer: The Activity was “Not Active”.

Question: What about the Activity [27] of the same molecule?
Answer: Its Activity is “Not Active”.

Question: And the Activity [28]?
Answer: Its Activity is “Not Active”.
